Test results from ChEMBL document CHEMBL1649455, “Antimicrobial susceptibility and mechanisms of resistance in Shigella and Salmonella isolates from children under five years of age with diarrhea in rural Mozambique” (2009).

Columns and labels:
Salmonella typhimurium = assay: Antimicrobial activity against Salmonella enterica serovar Typhimurium assessed as resistant isolates by disk diffusion method; format: functional, Salmonella enterica subsp. enterica serovar Typhimurium
In short: (§1)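 Isolates came from rectal swabs of children under five seen at MDH between July 2001 and July 2003. There were 109 Shigella and 40 Salmonella. Swabs were cultured on MacConkey, Salmonella-Shigella and XLD agars. Identity was confirmed biochemically and by API-20E. Shigella serogroups were assigned by slide agglutination. Salmonella serotypes were assigned with somatic and flagellar antisera.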

Salmonella sp. [1] = assay: Antimicrobial activity against Salmonella spp. harboring carb-like gene assessed as resistant isolates by disk diffusion method; format: functional
In short: (§2)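 Resistance genes were sought by PCR in isolates fully resistant to the matching antibiotic. One colony was boiled 10 min in water to make template. PCR used […] each primer, 0.4 mM dNTPs and Taq, for 30 cycles of 94°C 1 min, primer-specific annealing 1 min and 72°C 1 min, then 72°C for 10 min. Products were run on 1.5% agarose gels with ethidium bromide.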

Salmonella sp. [2] = assay: Antimicrobial activity against Salmonella spp. harboring tem-like gene assessed as resistant isolates by disk diffusion method; format: functional
Shigella flexneri [3] = assay: Antimicrobial activity against Shigella flexneri harboring shv-like gene assessed as resistant isolates by disk diffusion method; format: functional
[4] = Antimicrobial activity against Salmonella enterica serovar Infantis assessed as resistant isolates by disk diffusion method; format: functional, Salmonella enterica subsp. enterica serovar Infantis; in short: as §1
Shigella flexneri [5] = assay: Antimicrobial activity against Shigella flexneri harboring oxa-2-like gene assessed as resistant isolates by disk diffusion method; format: functional; in short: as §2
[6] = Antimicrobial activity against Salmonella enterica serovar Virchow assessed as resistant isolates by disk diffusion method; format: functional, Salmonella enterica subsp. enterica serovar Virchow; in short: as §1
Salmonella sp. [7] = assay: Antimicrobial activity against Salmonella spp. harboring oxa-5-like gene assessed as resistant isolates by disk diffusion method; format: functional; in short: as §2
Salmonella sp. [8] = assay: Antimicrobial activity against Salmonella spp. harboring oxa-1-like gene assessed as resistant isolates by disk diffusion method; format: functional; in short: as §2
Shigella flexneri [9] = assay: Antimicrobial activity against Shigella flexneri assessed as resistant isolates by disk diffusion method; format: functional; in short: as §1
Shigella flexneri [10] = assay: Antimicrobial activity against Shigella flexneri harboring oxa-5-like gene assessed as resistant isolates by disk diffusion method; format: functional; in short: as §2
Shigella sonnei [11] = assay: Antimicrobial activity against Shigella sonnei assessed as resistant isolates by disk diffusion method; format: functional; in short: as §1
Salmonella sp. [12] = assay: Antimicrobial activity against Salmonella spp. harboring shv-like gene assessed as resistant isolates by disk diffusion method; format: functional; in short: as §2
Salmonella sp. [13] = assay: Antimicrobial activity against Salmonella spp. harboring oxa-2-like gene assessed as resistant isolates by disk diffusion method; format: functional
Shigella flexneri [14] = assay: Antimicrobial activity against Shigella flexneri harboring oxa-1-like gene assessed as resistant isolates by disk diffusion method; format: functional; in short: as §2
Shigella flexneri [15] = assay: Antimicrobial activity against Shigella flexneri harboring carb-like gene assessed as resistant isolates by disk diffusion method; format: functional; in short: as §2
Shigella flexneri [16] = assay: Antimicrobial activity against Shigella flexneri harboring tem-like gene assessed as resistant isolates by disk diffusion method; format: functional
Salmonella enterica = assay: Antimicrobial activity against Salmonella enterica clinical isolates assessed as resistant isolates by disk diffusion method; format: functional; in short: as §1
Shigella sonnei [17] = assay: Antimicrobial activity against Shigella sonnei harboring tetG gene assessed as resistant isolates by disk diffusion method; format: functional; in short: as §2
Shigella flexneri [18] = assay: Antimicrobial activity against Shigella flexneri harboring tetA gene assessed as resistant isolates by disk diffusion method; format: functional
Shigella flexneri [19] = assay: Antimicrobial activity against Shigella flexneri harboring tetG gene assessed as resistant isolates by disk diffusion method; format: functional; in short: as §2
Salmonella sp. [20] = assay: Antimicrobial activity against Salmonella spp. harboring tetA gene assessed as resistant isolates by disk diffusion method; format: functional
Shigella sonnei [21] = assay: Antimicrobial activity against Shigella sonnei harboring tetB gene assessed as resistant isolates by disk diffusion method; format: functional; in short: as §2
Shigella flexneri [22] = assay: Antimicrobial activity against Shigella flexneri harboring tetB gene assessed as resistant isolates by disk diffusion method; format: functional
Salmonella sp. [23] = assay: Antimicrobial activity against Salmonella spp. harboring tetB gene assessed as resistant isolates by disk diffusion method; format: functional
Salmonella sp. [24] = assay: Antimicrobial activity against Salmonella spp. harboring tetG gene assessed as resistant isolates by disk diffusion method; format: functional
Shigella sonnei [25] = assay: Antimicrobial activity against Shigella sonnei harboring tetA gene assessed as resistant isolates by disk diffusion method; format: functional
Shigella flexneri [26] = assay: Antimicrobial activity against Shigella flexneri harboring cmlA-like gene assessed as resistant isolates by disk diffusion method; format: functional
Shigella flexneri [27] = assay: Antimicrobial activity against Shigella flexneri harboring CAT gene assessed as resistant isolates by disk diffusion method; format: functional
Shigella flexneri [28] = assay: Antimicrobial activity against Shigella flexneri harboring floR-like gene assessed as resistant isolates by disk diffusion method; format: functional; in short: as §2
Salmonella sp. [29] = assay: Antimicrobial activity against Salmonella spp. harboring floR-like gene assessed as resistant isolates by disk diffusion method; format: functional
Salmonella sp. [30] = assay: Antimicrobial activity against Salmonella spp. harboring CAT gene assessed as resistant isolates by disk diffusion method; format: functional
Salmonella sp. [31] = assay: Antimicrobial activity against Salmonella spp. harboring cmlA-like gene assessed as resistant isolates by disk diffusion method; format: functional

CC1(C)S[C@@H]2[C@H](NC(=O)[C@H](N)c3ccccc3)C(=O)N2[C@H]1C(=O)O [AMPICILLIN]
Activity (Salmonella typhimurium): 67% | Activity (Salmonella sp. [1]): 0% | Activity (Salmonella sp. [2]): 70% | Activity (Shigella flexneri [3]): 2% | Activity [4]: 0% | Activity (Shigella flexneri [5]): 5% | Activity [6]: 0% | Activity (Salmonella sp. [7]): 20% | Activity (Salmonella sp. [8]): 0% | Activity (Shigella flexneri [9]): 66% | Activity (Shigella flexneri [10]): 2% | Activity (Shigella sonnei [11]): 0% | Activity (Salmonella sp. [12]): 0% | Activity (Salmonella sp. [13]): 0% | Activity (Shigella flexneri [14]): 90% | Activity (Shigella flexneri [15]): 0% | Activity (Shigella flexneri [16]): 5% | Activity (Salmonella enterica): 25%

CN(C)[C@@H]1C(O)=C(C(N)=O)C(=O)[C@@]2(O)C(O)=C3C(=O)c4c(O)cccc4[C@@](C)(O)[C@H]3C[C@@H]12 [TETRACYCLINE]
Activity (Shigella sonnei [17]): 36% | Activity (Salmonella typhimurium): 0% | Activity (Shigella flexneri [18]): 2% | Activity (Shigella flexneri [19]): 22% | Activity [4]: 0% | Activity [6]: 0% | Activity (Salmonella sp. [20]): 33% | Activity (Shigella sonnei [21]): 0% | Activity (Shigella flexneri [22]): 98% | Activity (Salmonella sp. [23]): 0% | Activity (Shigella flexneri [9]): 64% | Activity (Shigella sonnei [11]): 93% | Activity (Salmonella sp. [24]): 0% | Activity (Shigella sonnei [25]): 71% | Activity (Salmonella enterica): 25%

O=C(N[C@H](CO)[C@H](O)c1ccc([N+](=O)[O-])cc1)C(Cl)Cl [CHLORAMPHENICOL]
Activity (Salmonella typhimurium): 22% | Activity (Shigella flexneri [26]): 2% | Activity (Shigella flexneri [27]): 89% | Activity [4]: 0% | Activity [6]: 0% | Activity (Shigella flexneri [28]): 0% | Activity (Shigella flexneri [9]): 61% | Activity (Shigella sonnei [11]): 0% | Activity (Salmonella sp. [29]): 83% | Activity (Salmonella sp. [30]): 67% | Activity (Salmonella sp. [31]): 33% | Activity (Salmonella enterica): 25%
